Laboratory results taken from ChEMBL document CHEMBL1149534, “3-Arylamino-2H-1,2,4-benzothiadiazin-5-ol 1,1-dioxides as novel and selective CXCR2 antagonists” (Bioorg Med Chem Lett, 2007).
In brackets after ≈: the same amount, converted by molar mass.

Assays:
[1] = molecular target: T1, C-X-C chemokine receptor type 2 (Homo sapiens, UniProt P25025); assay: Displacement of human recombinant [125I]IL8 from CXCR2 receptor expressed in CHO cells; assay type: cell-based
T1 sequence (P25025 whole entry): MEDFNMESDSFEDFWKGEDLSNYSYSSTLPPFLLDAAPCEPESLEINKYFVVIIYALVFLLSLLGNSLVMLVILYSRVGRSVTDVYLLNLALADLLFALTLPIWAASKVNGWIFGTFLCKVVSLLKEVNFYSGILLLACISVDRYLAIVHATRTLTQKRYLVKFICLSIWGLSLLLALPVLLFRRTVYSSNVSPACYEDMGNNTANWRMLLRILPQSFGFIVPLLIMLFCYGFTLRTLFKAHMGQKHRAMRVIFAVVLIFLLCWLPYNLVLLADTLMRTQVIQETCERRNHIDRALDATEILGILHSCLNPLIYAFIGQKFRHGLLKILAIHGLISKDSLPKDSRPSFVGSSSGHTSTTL
Procedure, shortened: (§1)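 Membranes from CHO cells expressing CXCR1 or CXCR2, with ~0.25 nM human recombinant [125I]-IL-8 as radioligand, run in 96-well format. Values are the mean of three individual experiments.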

[2] = molecular target: Interleukin-8 receptors, CXCR1/CXCR2 (Homo sapiens) (UniProt P25025+P25024); assay: Ratio of IC50 for CXCR2 receptor to IC50 CXCR1 receptor; assay type: protein assay
Procedure, shortened: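 Selectivity ratio from radioligand-binding IC50s at CXCR2 and CXCR1, using CHO-cell membranes expressing each receptor. Binding results are the mean of three individual experiments.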

[3] = molecular target: T1, C-X-C chemokine receptor type 2; assay: Antagonist activity at CXCR2 receptor expressed in CHOK1 cells assessed as human IL8-induced calcium mobilization by FLIPR; assay type: functional, cell-based, CHO-K1
Procedure, shortened: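 Cells grown 24 h, loaded with Fluo-4 AM calcium dye, then exposed to compound at […] for 10 min at 37 °C. Ca2+ mobilization read on FLIPR as percent of maximal IL-8 response. IC50 taken as concentration giving 50% inhibition of the maximal IL-8 response.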

[4] = molecular target: T2, C-X-C chemokine receptor type 1 (Homo sapiens, UniProt P25024); assay: Displacement of human recombinant [125I]IL8 from CXCR1 receptor expressed in CHO cells; assay type: cell-based; procedure, shortened: as §1
T2 sequence (P25024 whole entry): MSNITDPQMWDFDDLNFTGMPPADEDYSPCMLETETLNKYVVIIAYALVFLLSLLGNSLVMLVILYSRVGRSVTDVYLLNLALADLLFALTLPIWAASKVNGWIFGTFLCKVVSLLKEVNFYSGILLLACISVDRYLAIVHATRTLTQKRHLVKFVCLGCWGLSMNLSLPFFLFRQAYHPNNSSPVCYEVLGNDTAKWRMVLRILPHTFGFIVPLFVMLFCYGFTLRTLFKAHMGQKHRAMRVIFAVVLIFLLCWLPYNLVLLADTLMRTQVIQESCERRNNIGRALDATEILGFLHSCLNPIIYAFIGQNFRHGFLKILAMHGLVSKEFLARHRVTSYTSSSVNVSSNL

[5] = Solubility in phosphate buffer at pH 7.4; assay type: physicochemical
Procedure, shortened: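 Aqueous solubility measured in 0.05 M phosphate buffer, pH 7.4, containing 2% DMSO. High-throughput HPLC-based read-out.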

[6] = molecular target: 5-hydroxytryptamine receptor 7 (Homo sapiens, UniProt P34969); assay: Inhibition of 5HT7 receptor
[7] = molecular target: 5-hydroxytryptamine receptor 2C (Homo sapiens, UniProt P28335); assay: Inhibition of 5HT2C receptor
P2Y purinoceptor 1 = P2Y purinoceptor 1 (Homo sapiens, UniProt P47900); assay: Inhibition of P2Y1 receptor
D(3) dopamine receptor = D(3) dopamine receptor (Homo sapiens, UniProt P35462); assay: Inhibition of dopamine D3 receptor
[8] = molecular target: 5-hydroxytryptamine receptor 4 (Homo sapiens, UniProt Q13639); assay: Inhibition of 5HT4A receptor
[9] = molecular target: Beta-2 adrenergic receptor (Homo sapiens, UniProt P07550); assay: Inhibition of adrenergic beta2 receptor
[10] = molecular target: 5-hydroxytryptamine receptor 1A (Homo sapiens, UniProt P08908); assay: Inhibition of 5HT1A receptor
[11] = molecular target: T3, Adrenergic receptor alpha-1 (Homo sapiens, UniProt P35348+P25100+P35368); assay: Inhibition of adrenergic alpha-1A receptor; assay type: protein assay
[12] = molecular target: Mitogen-activated protein kinase 14 (Homo sapiens, UniProt Q16539); assay: Inhibition of P38alpha
D(2) dopamine receptor = D(2) dopamine receptor (Homo sapiens, UniProt P14416); assay: Inhibition of dopamine D2 receptor
[13] = molecular target: 5-hydroxytryptamine receptor 1B (Homo sapiens, UniProt P28222); assay: Inhibition of 5HT1B receptor
[14] = molecular target: Plasminogen activator inhibitor 1 (Homo sapiens, UniProt P05121); assay: Inhibition of PAI1
[15] = molecular target: T3, Adrenergic receptor alpha-1; assay: Inhibition of adrenergic A1 receptor; assay type: protein assay
[16] = molecular target: 5-hydroxytryptamine receptor 6 (Homo sapiens, UniProt P50406); assay: Inhibition of 5HT6 receptor
Histamine H1 receptor = Histamine H1 receptor (Homo sapiens, UniProt P35367); assay: Inhibition of histamine H1 receptor
Adenosine receptor A2a = Adenosine receptor A2a (Homo sapiens, UniProt P29274); assay: Inhibition of adenosine A2a receptor
[17] = molecular target: 5-hydroxytryptamine receptor 1D (Homo sapiens, UniProt P28221); assay: Inhibition of 5HT1D receptor
[18] = molecular target: Beta-1 adrenergic receptor (Homo sapiens, UniProt P08588); assay: Inhibition of adrenergic beta-1 receptor
Histamine H3 receptor = Histamine H3 receptor (Homo sapiens, UniProt Q9Y5N1); assay: Inhibition of histamine H3 receptor
Sequence of Histamine H3 receptor (Q9Y5N1 whole entry): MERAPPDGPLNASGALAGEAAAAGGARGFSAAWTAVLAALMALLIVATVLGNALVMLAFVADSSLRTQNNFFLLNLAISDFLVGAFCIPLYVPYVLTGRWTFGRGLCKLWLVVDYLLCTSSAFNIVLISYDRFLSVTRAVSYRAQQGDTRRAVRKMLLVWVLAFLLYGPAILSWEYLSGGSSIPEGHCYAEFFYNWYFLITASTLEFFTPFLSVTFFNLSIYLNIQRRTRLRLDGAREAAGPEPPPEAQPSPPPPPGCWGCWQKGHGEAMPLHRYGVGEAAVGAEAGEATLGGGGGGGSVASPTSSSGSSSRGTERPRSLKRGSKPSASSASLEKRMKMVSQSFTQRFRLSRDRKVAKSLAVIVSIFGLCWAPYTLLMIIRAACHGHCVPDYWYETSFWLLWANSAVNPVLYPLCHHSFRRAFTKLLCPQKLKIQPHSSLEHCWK

Sequence of 5-hydroxytryptamine receptor 2C (P28335 whole entry): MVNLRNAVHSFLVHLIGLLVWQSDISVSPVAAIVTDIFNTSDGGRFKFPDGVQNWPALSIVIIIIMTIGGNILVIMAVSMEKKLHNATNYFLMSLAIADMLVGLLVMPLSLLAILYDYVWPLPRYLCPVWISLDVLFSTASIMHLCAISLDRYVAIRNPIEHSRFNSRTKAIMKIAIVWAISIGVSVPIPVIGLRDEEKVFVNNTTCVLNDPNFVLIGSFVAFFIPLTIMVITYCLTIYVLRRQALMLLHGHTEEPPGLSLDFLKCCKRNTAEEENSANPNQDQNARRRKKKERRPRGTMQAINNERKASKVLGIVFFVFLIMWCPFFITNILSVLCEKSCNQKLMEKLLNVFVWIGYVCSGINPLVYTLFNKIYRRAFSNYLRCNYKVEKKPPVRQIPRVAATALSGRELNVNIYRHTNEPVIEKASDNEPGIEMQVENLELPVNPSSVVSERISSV
Sequence of 5-hydroxytryptamine receptor 1D (P28221 whole entry): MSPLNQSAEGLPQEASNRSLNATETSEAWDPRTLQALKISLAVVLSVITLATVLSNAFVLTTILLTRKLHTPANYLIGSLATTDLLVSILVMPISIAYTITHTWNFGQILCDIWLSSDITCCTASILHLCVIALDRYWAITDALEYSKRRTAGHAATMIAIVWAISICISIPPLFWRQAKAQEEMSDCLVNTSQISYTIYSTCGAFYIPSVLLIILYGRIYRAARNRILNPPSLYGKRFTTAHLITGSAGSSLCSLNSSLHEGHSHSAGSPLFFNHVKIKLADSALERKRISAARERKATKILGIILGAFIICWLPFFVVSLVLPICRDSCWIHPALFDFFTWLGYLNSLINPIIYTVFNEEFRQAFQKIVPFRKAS
Sequence of P2Y purinoceptor 1 (P47900 whole entry): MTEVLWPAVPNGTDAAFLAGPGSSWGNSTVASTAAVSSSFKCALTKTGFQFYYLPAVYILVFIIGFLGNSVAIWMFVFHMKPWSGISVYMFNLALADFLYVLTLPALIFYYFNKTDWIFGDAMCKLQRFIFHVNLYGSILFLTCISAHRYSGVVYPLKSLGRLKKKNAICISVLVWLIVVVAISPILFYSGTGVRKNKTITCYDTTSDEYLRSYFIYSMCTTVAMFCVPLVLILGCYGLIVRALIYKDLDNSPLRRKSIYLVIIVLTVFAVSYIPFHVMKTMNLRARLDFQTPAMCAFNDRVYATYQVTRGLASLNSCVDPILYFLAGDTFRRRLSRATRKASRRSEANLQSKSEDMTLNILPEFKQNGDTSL
Sequence of D(3) dopamine receptor (P35462 whole entry): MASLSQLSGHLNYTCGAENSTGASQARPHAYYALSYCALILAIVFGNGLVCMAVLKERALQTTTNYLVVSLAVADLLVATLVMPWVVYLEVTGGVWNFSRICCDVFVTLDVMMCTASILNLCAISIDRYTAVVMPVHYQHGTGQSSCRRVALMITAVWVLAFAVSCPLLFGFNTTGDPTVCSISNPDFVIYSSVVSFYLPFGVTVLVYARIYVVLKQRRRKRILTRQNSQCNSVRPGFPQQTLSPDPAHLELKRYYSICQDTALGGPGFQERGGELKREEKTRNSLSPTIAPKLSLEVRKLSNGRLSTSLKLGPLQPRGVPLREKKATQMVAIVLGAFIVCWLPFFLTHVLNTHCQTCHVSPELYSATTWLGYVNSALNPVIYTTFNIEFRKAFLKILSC
Sequence of Adenosine receptor A2a (P29274 whole entry): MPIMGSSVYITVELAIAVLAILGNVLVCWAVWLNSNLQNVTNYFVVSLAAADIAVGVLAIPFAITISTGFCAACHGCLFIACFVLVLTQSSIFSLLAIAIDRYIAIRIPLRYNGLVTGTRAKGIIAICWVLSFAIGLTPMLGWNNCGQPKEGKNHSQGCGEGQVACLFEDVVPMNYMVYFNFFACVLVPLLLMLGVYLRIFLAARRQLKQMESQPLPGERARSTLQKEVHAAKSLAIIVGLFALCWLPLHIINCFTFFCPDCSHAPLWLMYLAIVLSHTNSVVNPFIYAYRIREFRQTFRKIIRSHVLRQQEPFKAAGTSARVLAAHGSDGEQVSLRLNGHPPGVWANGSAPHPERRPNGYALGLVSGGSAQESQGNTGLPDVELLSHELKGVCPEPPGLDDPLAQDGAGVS
Sequence of Histamine H1 receptor (P35367 whole entry): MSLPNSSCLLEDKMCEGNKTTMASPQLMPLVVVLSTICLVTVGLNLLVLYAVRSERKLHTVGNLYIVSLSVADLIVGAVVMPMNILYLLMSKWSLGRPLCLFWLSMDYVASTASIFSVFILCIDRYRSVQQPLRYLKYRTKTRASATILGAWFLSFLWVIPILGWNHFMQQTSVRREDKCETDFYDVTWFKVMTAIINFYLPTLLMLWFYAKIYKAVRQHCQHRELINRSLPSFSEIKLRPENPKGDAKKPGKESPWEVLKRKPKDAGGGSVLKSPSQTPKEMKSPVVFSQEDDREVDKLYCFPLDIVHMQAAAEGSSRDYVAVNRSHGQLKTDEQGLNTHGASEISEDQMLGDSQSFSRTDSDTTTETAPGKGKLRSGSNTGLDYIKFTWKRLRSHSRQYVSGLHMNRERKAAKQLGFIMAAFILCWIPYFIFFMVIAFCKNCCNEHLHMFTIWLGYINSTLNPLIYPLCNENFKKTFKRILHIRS
Sequence of 5-hydroxytryptamine receptor 4 (Q13639 whole entry): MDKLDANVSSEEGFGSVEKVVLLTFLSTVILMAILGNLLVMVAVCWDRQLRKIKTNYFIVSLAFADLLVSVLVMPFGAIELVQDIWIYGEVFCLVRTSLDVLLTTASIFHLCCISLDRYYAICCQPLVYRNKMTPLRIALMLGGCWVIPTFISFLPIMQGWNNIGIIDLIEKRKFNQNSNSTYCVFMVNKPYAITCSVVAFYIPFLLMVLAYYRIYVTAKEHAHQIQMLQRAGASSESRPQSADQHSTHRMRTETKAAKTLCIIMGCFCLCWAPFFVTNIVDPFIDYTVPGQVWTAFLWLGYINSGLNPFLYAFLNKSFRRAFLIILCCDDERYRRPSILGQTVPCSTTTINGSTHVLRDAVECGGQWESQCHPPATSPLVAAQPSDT
Sequence of 5-hydroxytryptamine receptor 7 (P34969 whole entry): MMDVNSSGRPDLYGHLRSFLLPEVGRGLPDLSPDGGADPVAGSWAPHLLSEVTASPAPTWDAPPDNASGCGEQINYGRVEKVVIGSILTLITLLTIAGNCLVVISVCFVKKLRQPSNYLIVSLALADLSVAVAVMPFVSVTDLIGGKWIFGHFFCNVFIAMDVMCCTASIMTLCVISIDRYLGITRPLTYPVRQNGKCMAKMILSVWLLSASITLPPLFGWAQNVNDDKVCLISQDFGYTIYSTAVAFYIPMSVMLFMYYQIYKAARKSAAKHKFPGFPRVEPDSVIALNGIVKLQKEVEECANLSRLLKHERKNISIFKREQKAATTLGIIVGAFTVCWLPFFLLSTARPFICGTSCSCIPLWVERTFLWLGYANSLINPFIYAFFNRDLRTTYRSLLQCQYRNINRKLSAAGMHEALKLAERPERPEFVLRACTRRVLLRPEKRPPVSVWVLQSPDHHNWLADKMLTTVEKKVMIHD
Sequence of 5-hydroxytryptamine receptor 1A (P08908 whole entry): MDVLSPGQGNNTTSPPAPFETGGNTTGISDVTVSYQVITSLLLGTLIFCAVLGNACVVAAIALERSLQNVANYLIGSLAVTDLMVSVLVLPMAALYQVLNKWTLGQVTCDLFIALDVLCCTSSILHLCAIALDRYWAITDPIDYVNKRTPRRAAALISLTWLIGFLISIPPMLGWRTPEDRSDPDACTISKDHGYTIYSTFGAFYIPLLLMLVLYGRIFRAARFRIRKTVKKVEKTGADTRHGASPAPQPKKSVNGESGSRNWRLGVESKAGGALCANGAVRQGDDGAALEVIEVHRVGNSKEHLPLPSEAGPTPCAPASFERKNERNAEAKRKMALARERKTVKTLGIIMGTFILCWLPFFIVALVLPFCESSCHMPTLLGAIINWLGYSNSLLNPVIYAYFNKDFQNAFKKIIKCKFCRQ
Sequence of Plasminogen activator inhibitor 1 (P05121 whole entry): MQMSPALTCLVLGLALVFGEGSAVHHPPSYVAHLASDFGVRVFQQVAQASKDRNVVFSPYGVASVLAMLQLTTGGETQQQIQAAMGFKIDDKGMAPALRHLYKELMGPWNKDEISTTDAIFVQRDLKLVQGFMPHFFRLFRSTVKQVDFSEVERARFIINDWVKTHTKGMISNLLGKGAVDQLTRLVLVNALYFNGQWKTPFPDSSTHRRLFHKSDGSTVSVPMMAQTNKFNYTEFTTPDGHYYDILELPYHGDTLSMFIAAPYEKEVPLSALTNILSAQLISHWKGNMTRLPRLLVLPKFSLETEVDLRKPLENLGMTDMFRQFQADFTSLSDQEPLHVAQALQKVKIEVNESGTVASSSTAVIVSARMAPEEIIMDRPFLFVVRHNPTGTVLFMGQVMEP

Compound: O=S1(=O)N=C(Nc2ccccc2Br)Nc2c(O)ccc(F)c21
- IC50 [1]: 3 µM

Compound: O=C(O)c1ccccc1NC1=Nc2c(O)cc(Cl)cc2S(=O)(=O)N1
- IC50 [1]: > 30 µM

Compound: O=S1(=O)N=C(Nc2cccc(F)c2Cl)Nc2c(O)cc(Cl)cc21
- Ratio IC50 [2]: < 100

Compound: O=S1(=O)N=C(Nc2cc(F)ccc2Br)Nc2c(O)cc(Cl)cc21
- IC50 [1]: 3.9 µM

Compound: O=S1(=O)N=C(Nc2ccccc2Br)Nc2c(O)cc(Cl)cc21
- Ratio IC50 [2]: < 100

Compound: O=S1(=O)N=C(Nc2ccccc2Br)Nc2c(O)cc(Br)cc21
- IC50 [1]: 0.07 µM

Compound: O=S1(=O)NC(Nc2ccccc2-c2ccccc2)=Nc2c(O)cc(Cl)cc21
- IC50 [1]: 0.23 µM

Compound: O=S1(=O)N=C(Nc2ccccc2Oc2ccccc2)Nc2c(O)cc(Cl)cc21
- Ratio IC50 [2]: < 100
- IC50 [1]: 0.054 µM
- IC50 [3]: 0.32 µM
- IC50 [4]: 20 µM
- solubility [5]: < 1 µM

Compound: CC[C@@H](C)NC1=Nc2c(O)cc(Cl)cc2S(=O)(=O)N1
- IC50 [1]: 15 µM

Compound: O=[N+]([O-])c1cc(O)c2c(c1)S(=O)(=O)N=C(Nc1ccccc1Oc1ccccc1)N2
- IC50 [6]: 25 µM
- IC50 [7]: > 10 µM
- IC50 (P2Y purinoceptor 1): > 25 µM
- IC50 (D(3) dopamine receptor): > 3.2 µM
- IC50 [8]: > 25 µM
- Ratio IC50 [2]: < 100
- IC50 [9]: > 25 µM
- IC50 [10]: > 3.2 µM
- IC50 [11]: 1 µM
- IC50 [12]: 25 µM
- IC50 (D(2) dopamine receptor): > 3.2 µM
- IC50 [13]: > 3.2 µM
- IC50 [14]: 7.9 µM
- IC50 [15]: > 25 µM
- IC50 [1]: 0.054 µM
- IC50 [16]: > 7.9 µM
- IC50 [3]: 0.49 µM
- IC50 [4]: 7.6 µM
- IC50 (Histamine H1 receptor): > 10 µM
- IC50 (Adenosine receptor A2a): 25 µM
- IC50 [17]: > 3.2 µM
- solubility [5]: 2 µM (≈ 0.853 µg/mL)
- IC50 [18]: > 25 µM
- IC50 (Histamine H3 receptor): > 3.2 µM

Compound: O=S1(=O)N=C(Nc2ccccc2Cl)Nc2c(O)cc(Cl)cc21
- Ratio IC50 [2]: < 100
- IC50 [1]: 0.092 µM
- IC50 [3]: 0.52 µM
- IC50 [4]: 24 µM
- solubility [5]: 68 µM (≈ 24.4 µg/mL)

Compound: O=S1(=O)NC(NCc2ccccc2Cl)=Nc2c(O)cc(Cl)cc21
- IC50 [1]: > 30 µM

Compound: O=S1(=O)N=C(Nc2ccccc2)Nc2c(O)cc(Cl)cc21
- IC50 [1]: 2.4 µM

Compound: Cc1ccccc1NC1=NS(=O)(=O)c2cc(Cl)cc(O)c2N1
- IC50 [1]: 0.39 µM

Compound: O=S1(=O)N=C(Nc2ccccc2N2CCOCC2)Nc2c(O)cc(Cl)cc21
- IC50 [1]: > 30 µM

Compound: CC(=O)c1ccccc1NC1=Nc2c(O)cc(Cl)cc2S(=O)(=O)N1
- IC50 [1]: 4.5 µM

Compound: O=S1(=O)NC(Nc2ccccc2Br)=Nc2c(O)cc(Cl)cc21
- IC50 [1]: 0.064 µM
- IC50 [3]: 0.4 µM
- IC50 [4]: 13 µM
- solubility [5]: 31 µM (≈ 12.5 µg/mL)
